Hits are enriched below; roughly 6.4% of the tested compounds scored in any of these assays.
Jurkat tox 60K = cytotoxicity toward Jurkat T cells, primary screen, cytotoxicity control, cell-based, Jurkat E6.1, 60K MLSMR library; Jurkat E6.1 viability, ATP luminescence, 48 h; hit rate 1.2% among 56,000; inhibition, % at 4 µM;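 active = inhibition above the mean inhibition of all tested compounds plus 3 SD, cut at about 28% in these data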
HUVEC inhibit = inhibitors of HUVEC proliferation, primary screen, cell-based, 384-well; CellTiter-Glo luminescence, 72 h; stronger effect = lower value; hit rate 1.1% among 86,000; viability, % at 10 µM (by protocol);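 active = viability at or below 30%; inactive = viability above 30%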;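 note: 100% = median luminescence of DMSO-only cell control wells on each plate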
Lung fibro prol = antiproliferative effect on LL 47 fibroblasts – human, LL 47 cells, CellTiter-Glo luminescence, primary screen; AID 719, 2007; viability, % at 10 µM; hit rate 1.1% among 85,000; LL 47 human lung fibroblast viability, ATP luminescence; stronger effect = lower value;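 active = viability at or below 50% in the single dose screen; inactive = viability above 50%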;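 note: compound exposure lasted 72 h before the ATP readout; 100% = median luminescence of untreated cell-only wells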
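test system = LL 47 human lung fibroblasts | amount = 1,150 fibroblasts seeded per well | medium = 15% FBS in IMEM | times = overnight cell rest, 72 h compound treatment at 37 °C | measured by = CellTiter-Glo luminescence measuring cellular ATP | read-out = viability percentage against median untreated-cell control | benchmarks = cell-only wells, no compound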
H69AR inhibit = proliferation blockers of H69AR lung cancer cells, primary screen, cell-based, human, 86K library. H69AR lung tumor viability, ATP luminescence, 72 h; stronger effect = lower value. viability, % at 10 µM. hit rate 6% among 85,000;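 active = viability at or below 40%; inactive = viability above 40%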;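 note: multidrug resistant small cell line overexpressing MRP-1 efflux transporter; 100% = mean luminescence of untreated control wells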
Numbers without * were called inactive; x = no result given.

SMILES	Jurkat tox 60K	HUVEC inhibit	Lung fibro prol	H69AR inhibit
O=C(O)C1C2C=CC(C2)C1C(=O)NCc1cccnc1 (configuration not stated)	x	96.6	97.7	92.1
O=C1c2[nH]nc(-c3ccccc3O)c2C(c2cccc(O)c2)N1Cc1ccco1 (configuration not stated)	x	82.0	89.0	38.1*
Oc1ccc(Cl)cc1-c1cc(-c2ccccc2Cl)[nH]n1	x	62.2	76.4	30.9*
Cc1cccc(C(=O)CC(=O)c2cc(Cl)ccc2O)c1	x	3.3*	31.1*	18.3*
CC1=C(C(=O)NCc2ccccc2)C(c2cccs2)n2ncnc2N1 (configuration not stated)	5.9	81.5	89.6	84.1
CC1=CC(C)(C)N(S(=O)(=O)c2ccc(F)cc2)c2ccc(C)cc21	x	59.9	50.9	21.7*
O=c1oc2ccccc2c(Nc2ccc(O)cc2)c1[N+](=O)[O-]	x	96.5	99.5	80.9
CSc1ccccc1NS(=O)(=O)c1ccc2c(c1)OCCO2	7.2	98.2	103.6	99.4
COc1ccccc1NC(=O)C1CCCN(c2nc(C)cc(C)n2)C1 (configuration not stated)	x	98.0	101.7	89.6
Fc1ccc(CNc2ncnc3c2cnn3-c2ccccc2)cc1	10.9	86.0	88.3	36.5*
COc1cc(-c2nnc(-c3cc(OC)c(OC)c(OC)c3)o2)cc(OC)c1OC	x	79.5	98.6	77.6
O=c1c2ccccc2n(Cc2ccc(Cl)cc2)c(=O)n1Cc1ccco1	-4.0	62.7	89.1	70.0
O=C(c1cccc2ccccc12)n1nnc2ccccc21	x	66.1	98.6	6.5*
COCCCn1c(-c2ccco2)nc2ccccc2c1=O	2.4	95.3	96.9	95.6
c1cc2c(cc1C1CCCCC1)c1c3n2CCCNC3CCC1 (configuration not stated)	x	2.7*	2.6*	1.3*
N#Cc1ccc(N=c2ssnc2Cl)cc1	x	58.2	81.9	2.6*
O=C(NCCN1CCOCC1)C1CCC(CNS(=O)(=O)c2ccc(Cl)cc2)CC1 (configuration not stated)	x	96.8	89.4	92.4
O=c1c2c3n(c(=S)nc2[nH]n1-c1ccccc1)CCCCC3	x	99.2	103.9	109.3
CSc1nc2ccccc2n1Cc1c(Cl)cccc1Cl	x	100.4	92.5	35.6*
Cc1cc(NC(=O)CSc2nc(C3CC3)nc3sc(C)c(C)c23)no1	x	71.7	67.5	24.5*
COc1ccc(S(=O)(=O)NCCSCc2cccs2)cc1	-3.6	98.8	102.7	90.2
O=C(NCc1ccccc1)c1noc2c1CCCC2	56.1*	91.2	89.8	62.1
O=C(NCCc1ccccc1)c1cccs1	x	95.4	94.1	98.7
COc1ccccc1N1CCN(C(=O)c2c(-c3ccccc3Cl)noc2C)CC1	-0.7	81.7	95.2	19.4*
CC1=CC(C)(C)N(C(=O)CN2C(=O)c3ccccc3C2=O)c2ccccc21	1.5	97.9	100.8	96.2
SMILES	Jurkat tox 60K	HUVEC inhibit	Lung fibro prol	H69AR inhibit
O=C(CSc1nc2sc3c(c2c(=O)n1Cc1ccco1)CCC3)N1CCc2ccccc21	-9.4	92.7	85.3	28.6*
CCn1c(SCC(=O)N2CCOCC2)nc2sc3c(c2c1=O)CCCC3	x	97.6	87.8	38.9*
CCOc1cc(C2c3c(oc4cc(C)c(Cl)cc4c3=O)C(=O)N2Cc2ccco2)ccc1O (configuration not stated)	-4.0	41.0	53.0	3.1*
CC(CCc1ccco1)NC(=O)Cn1ncc2c1-c1ccccc1OC2 (configuration not stated)	3.7	98.9	105.9	96.4
COc1ccc(OC)c(C2=Nn3c(nnc3C3CCCCC3)SC2)c1	x	91.4	93.8	103.2
CSc1nnc(-c2ccccc2)o1	-9.6	96.4	100.7	98.0
CCCN1C(=O)C(O)(C2CC(=O)CC(C)(C)O2)c2ccccc21 (configuration not stated)	3.9	88.2	76.3	22.6*
C=CCSc1nncn1/N=C/c1ccc(OC)cc1	-2.4	94.2	x	94.0
CC1(C)Nc2ccc(O)cc2-c2c1ssc2=S	x	26.8*	87.6	68.2
c1cc2c(cc1C1CCCN1)OCCCO2 (configuration not stated)	1.6	94.8	111.9	98.3
O=C(O)c1ccc(Cn2cc(Cl)cn2)cc1	-6.6	91.3	99.7	101.0
Cc1ccc2oc3c(c(=O)c2c1)C(c1cccc(O)c1)N(c1ccccn1)C3=O (configuration not stated)	-6.0	89.9	97.6	85.6
c1ccc(Cn2c(-c3cncs3)nc3ccccc32)cc1	x	110.7	95.4	92.6
COCCn1c(SCC(=O)Nc2ccc(Cl)cn2)nc2ccccc21	x	106.8	105.3	108.9
O=C(NCc1ccco1)c1ccc(Cn2c(=O)c3ccccc3n(Cc3cccc(F)c3)c2=O)cc1	x	49.2	65.5	7.7*
COC(=O)c1ccc(Cl)c(NC(=O)NC2CCCCC2)c1	-4.2	86.7	102.0	29.2*
C=C(C)c1cccc(C(C)(C)NC(=O)Nc2ccc3[nH]c(=O)[nH]c3c2)c1	2.2	105.0	109.2	94.5
O=C(CSc1nnc(CCCO)n1-c1ccccc1)Nc1nccs1	-1.7	108.3	99.2	95.2
CCCCn1c(SCC(=O)Nc2cc(C)on2)nc2ccccc2c1=O	-9.3	104.8	101.4	103.0
Cc1ccccc1Cn1ccc(NC(=O)CCSc2nc(-c3ccco3)cc(C(F)(F)F)n2)n1	-3.8	75.5	97.7	91.3
CCC1(C)N=C(c2ccc3c(c2)OCO3)CC(c2ccccc2O)N1 (configuration not stated)	x	24.9*	53.7	2.1*
CCCC1=Nc2cc(C(=O)NCCCOC(C)C)ccc2Sc2ccccc21	x	43.0	50.1	16.4*
O=c1oc(-c2cccc(Cl)c2)nc2c1cnn2-c1ccccc1	x	81.2	100.4	90.8
CCOC(=O)c1sc(NC(=O)c2c(C)nn(Cc3ccccc3)c2C)cc1C	1.3	59.7	94.5	13.4*
Cc1cc(CCN2CCC(=O)NC2=O)ccc1OC(C)C	4.0	96.7	98.2	102.1
SMILES	Jurkat tox 60K	HUVEC inhibit	Lung fibro prol	H69AR inhibit
O=C(OCC(=O)N1CCc2ccccc21)c1ccc(Cl)nc1	x	95.8	94.6	92.1
N/C(Cc1ccc(Cl)cc1)=N\OC(=O)c1ccc2ccccc2c1	x	5.6*	83.0	3.2*
CC1(C)Cc2c(sc3nc(-c4ccccc4)n(N)c(=O)c23)CO1	x	114.1	99.5	93.6
Oc1c(Cl)cc(Cl)c2c1NCCC2	2.4	67.9	87.7	4.4*
O=C(N/N=C/c1ccc(O)c(O)c1)c1ccc(CSc2cccc3cccnc23)cc1	x	73.1	73.7	39.9*
COc1cc(N=c2ssnc2Cl)cc(OC)c1OC	13.4	56.0	47.5*	1.7*
Cc1onc(-c2ccccc2Cl)c1C(=O)Nc1ccccc1	x	99.0	102.1	106.8
Cc1cc(C)nc(NS(=O)(=O)c2ccc(N3C(=O)C4CC=C(Cl)CC4C3=O)cc2)n1 (configuration not stated)	-4.6	96.1	100.1	94.5
CCN(CC)CCNc1nc2cc(OC)c(OC)cc2c2nc(-c3ccccc3)nn12	x	10.8*	2.7*	15.5*
CC(C)c1cc(C(=O)Nc2cc(Br)ccc2O)no1	x	99.5	94.3	72.8

High-throughput results from PubChem.
